From PubChem
An excerpt weighted towards active compounds, which were near 3.7% of everything screened.
MDM2 E3 inh – inhibitors of human Mdm2 E3 ubiquitin ligase. Q00987. cell-based MDM2 ubiquitination luciferase reporter, 2 h; 0 = plate control, 100 = twice control, blank-subtracted. signal enhancement, % at 5 µM. actives 0.11% (n = 210,000);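 active = signal enhancement of 30% or more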;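 also: luminescence tracks abundance of the self-degrading MDM2-luciferase fusion protein; higher signal means inhibition of MDM2 E3 ligase activity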
Target sequence (Q00987 whole entry, looked up, the tested form may be a part): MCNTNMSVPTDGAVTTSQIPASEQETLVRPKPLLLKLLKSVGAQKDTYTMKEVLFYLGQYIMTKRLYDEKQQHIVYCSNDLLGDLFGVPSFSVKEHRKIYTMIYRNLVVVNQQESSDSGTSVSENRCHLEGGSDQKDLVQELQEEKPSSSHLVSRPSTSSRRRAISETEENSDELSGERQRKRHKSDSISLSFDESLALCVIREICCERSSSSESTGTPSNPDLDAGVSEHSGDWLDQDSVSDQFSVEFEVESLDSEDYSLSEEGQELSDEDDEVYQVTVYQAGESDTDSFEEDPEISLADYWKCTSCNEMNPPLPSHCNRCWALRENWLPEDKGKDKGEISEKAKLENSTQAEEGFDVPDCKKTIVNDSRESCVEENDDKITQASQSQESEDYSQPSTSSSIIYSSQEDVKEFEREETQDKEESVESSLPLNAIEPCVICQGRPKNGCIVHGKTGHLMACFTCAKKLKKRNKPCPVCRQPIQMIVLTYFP
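Assay system: mammalian cells stably expressing self-ubiquitinating, self-degrading MDM2 E3–luciferase fusion. Quantity: 2000 cells in each well. Medium: DMEM culture medium. Compound dosing: single-point 5 µM. Timing: cell settling 4 h, compound treatment 2 h, both 37 °C. Technique: luciferase luminescence. Read-out basis: percent signal gain over controls, blank-subtracted. Benchmarks: plate controls and plate blanks.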
B2AR ag – agonists of human beta-2 adrenergic receptor inducing internalization. P07550. actives 0.43% (n = 340,000). response, % (concentration not given with the values). Am2.2-beta2AR cells, FAP receptor internalization, flow cytometry;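 active = response above a set limit, near 3 SD of response in nonfluorescent compounds, cut at about 42% in these data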
UPR XBP1 act – activators of adaptive arm of unfolded protein response (XBP1); CHO-XBP1 luciferase reporter, IRE1-XBP1 UPR activation, luminescence; percent of tunicamycin response, DMSO as zero; actives 0.33% (n = 330,000); activation, % at 20 µM;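 active = versus positive control, 20 µM dose yields 30% or more activation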
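Material: IRE1-XBP1 luciferase reporter CHO line / Quantity: one thousand reporter cells per well / Buffer or medium: F12 with 10% serum / Compound: 20 µM single concentration, DMSO 1% / Times: 6 h treatment, 37 °C / Detection: Steady-Glo luciferase glow luminescence, 10 min after reagent addition / Benchmarks: tunicamycin high, DMSO low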
Mdm2-MdmX inh – inhibitors of human Mdm2/MdmX interaction; O15151+Q00987; SaOS-2 split-luciferase Mdm2/MdmX complementation, luminescence; inhibition, % at 8 µM; actives 3% (n = 330,000);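 active = inhibition of at least 50% at 8 µM in the primary screen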
UPR CHOP act – activators of apoptotic arm of unfolded protein response (CHOP). actives 0.34% (n = 330,000). CHO-CHOP luciferase reporter, UPR activation, luminescence; percent of tunicamycin response over DMSO baseline. activation, % at 10 µM;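 active = at 10 µM dose, activation of 40% or more, normalized to positive control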
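System: CHO CHOP reporter cells. Amount: 500 cells per well. Buffer or medium: F12 medium, 10% FBS. Compound dosing: one dose, 10 µM in 0.5% DMSO. Incubation: 6 h compound exposure at 37 °C after overnight seeding. Technique: Steady-Glo luciferase luminescence. Benchmarks: tunicamycin and DMSO controls.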
Dynein transport – blocks dynein driven cargo transport along microtubules; 3617.4 mouse cells, GR-EGFP nuclear translocation imaging; test concentration mostly 20 µM; stimulated with dexamethasone, 1 µM; stronger effect = lower value; z-score, hits read low; actives 0.47% (n = 220,000); AID 1381;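 active = plate z-score of nuclear minus cytoplasmic receptor signal below a set negative limit, without overly bright fluorescence or cell loss, cut at about -3.5 in these data, passing the limit was not always enough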;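 also: z-score of nuclear minus cytoplasmic ring GR-EGFP intensity difference per well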
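medium = tetracycline-free induction medium containing charcoal-stripped FBS | probe or stimulus = dexamethasone, 1.0 µM final | timing = 48 h induction, then 1 h compound, then 30 min agonist, 37 °C | detection = automated 10x imaging of fixed Hoechst-stained cells | read-out basis = nuclear versus cytoplasmic GR-EGFP signal, averaged per well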
Beta2AR ag CP1 – agonists of human beta-2 adrenergic receptor. actives 25% (n = 1,100). AID 540358. shares compounds with B2AR ag. Am2.2-beta2AR cells, FAP surface receptor, flow cytometry; stronger effect = lower value. percent response (surface receptor), % at 10 µM;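 active = surface receptor percent response at or below 58%, roughly 3 SD from nonfluorescent compounds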
FAP fluor counter – fluorescence artifact in beta-2AR agonist FAP counterscreen. 1,100 tested, under 10 active. shares compounds with B2AR ag. Am2.2 cells, FAP fluorogen flow cytometry; stronger effect = lower value. calls only at 10 µM. AID 588765;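 active = percent response below a set limit in fluorescence channel 1 and below 50% in channel 8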
Hits are given with their value; – = inactive; · = no result given.

SMILES	MDM2 E3 inh	B2AR ag	UPR XBP1 act	Mdm2-MdmX inh	UPR CHOP act	Dynein transport	Beta2AR ag CP1	FAP fluor counter
O=C(c1ccc([N+](=O)[O-])s1)N1CCN(c2ccc(C(F)(F)F)cn2)CC1	·	84	–	–	–	·	–	–
COc1ccc(Cl)cc1C(=O)Nc1cccc(-c2ccc3nncn3n2)c1	–	77	–	–	–	–	–	–
Nn1c(SCc2cn3ccccc3n2)nnc1-c1ccncc1	–	45	–	–	–	–	–	–
CCOC(=O)c1ccc(NC(=S)NNC(C)(C)C)cc1	–	–	–	–	–	–	–	–
COc1ccc(C(=O)c2ccc3oc(-c4ccc(OC)cc4)c(C#CCCO)c3c2)cc1	·	–	–	–	–	·	·	·
CCOC(=O)c1[nH]c(=S)n(Cc2ccccc2)c1C(=O)OCC	·	43	·	·	·	·	–	–
COc1ccccc1/C=C/c1onc(C)c1S(=O)(=O)N1CCC(C(=O)NC(C)C)CC1	·	44	–	–	–	·	–	–
O=C(Cc1ccccc1)Nc1cccc([N+](=O)[O-])c1	–	–	–	–	–	–	·	·
CN(C)S(=O)(=O)c1cccc(NC(=S)NNC(=O)c2cc3ccccc3cc2O)c1	·	–	–	–	–	·	·	·
Cc1ccc(OCc2cc(C(=O)N(C)Cc3cnc4ccccn34)no2)cc1C	·	–	–	–	–	·	·	·
Nc1cccc(C#Cc2ccc3c(=O)c4ccccc4oc3c2)c1	·	48	–	–	–	·	28	–
CC(=O)N(Cc1c(C)nn(-c2ccccc2)c1Cl)c1ccc(Cl)cc1	–	–	–	–	–	–	·	·
COc1ccccc1-c1csc(-n2ncc(C#N)c2N)n1	·	84	–	–	–	·	–	–
Cc1ccnc(NC(=O)c2ccc([N+](=O)[O-])o2)c1	–	49	–	–	–	–	–	–
O=C(NCc1ccco1)/C(=C/c1ccc(C(F)(F)F)cc1)c1nc2ccccc2[nH]1	–	–	–	–	–	–	·	·
Cc1ccccc1NC(=O)CSc1nc(Nc2ccccc2)nc(N2CCOCC2)n1	–	–	–	–	–	–	·	·
NC(=S)n1[nH]c(-c2ccc([N+](=O)[O-])cc2)c(N=Nc2ccc(Cl)cc2)c1=O	–	–	·	·	·	–	–	–
COc1ccc(OC)c(S(=O)(=O)N2CCCC(C(=O)NCCN3CCOCC3)C2)c1 (stereo unspecified)	·	–	–	–	–	·	·	·
CN(CC(=O)Nc1ccc(F)c(Cl)c1)S(=O)(=O)c1ccc2c(c1)n(C)c(=O)c(=O)n2C	·	–	–	–	–	·	·	·
CC(=O)Oc1c(Br)cc(N(C(C)=O)S(=O)(=O)c2ccccc2)c2ccccc12	·	60	–	–	–	·	–	–
CN(CCc1ccccc1)C(=O)c1cccc(NC(=O)Cc2cccc(NC(=O)C3CCN(C(=O)c4ccccc4)CC3)c2)c1	·	–	·	·	·	·	·	·
CCn1c(COc2ccc(Cl)cc2)nnc1SCc1ccc(C#N)cc1	–	44	–	–	–	–	–	–
CCOc1ccc(NC(=O)COc2ccc(S(=O)(=O)N3CCOCC3)cc2)cc1	·	–	–	–	–	·	51	–
COC(=O)c1ccccc1NC(=O)COc1ccc(S(=O)(=O)N2CCCC2)cc1C	–	–	–	–	–	–	–	–
CC(C)N(C(=O)c1nn(C)c2c1CSc1ccccc1-2)C1CCCCC1	·	–	–	–	–	·	·	·
SMILES	MDM2 E3 inh	B2AR ag	UPR XBP1 act	Mdm2-MdmX inh	UPR CHOP act	Dynein transport	Beta2AR ag CP1	FAP fluor counter
CCN1C[C@@H]2[C@@H]3C(=O)N(Cc4ccccc4)C(=O)[C@@H]3[C@](Cc3ccccc3)(C1=O)N2C(=O)c1ccc(C)cc1	·	–	·	·	·	·	·	·
NC(=S)N=Nc1c(O)n(Cc2ccc(F)cc2)c2ccccc12	–	–	–	–	–	–	–	–
Cc1ccc(NC(=S)NNc2ncc(C(F)(F)F)cc2Cl)cc1	–	–	–	–	–	–	·	·
O=C(CCc1nc2ccccc2c(=O)[nH]1)N1CCN(S(=O)(=O)c2ccc(F)cc2)CC1	·	–	–	–	–	·	·	·
Cc1cccc(Nc2nc(N3CCCCC3)nc(N3CCCCC3)n2)c1	–	–	–	–	–	–	·	·
CC(=O)NS(=O)(=O)c1ccc(NC(=O)c2cc(-c3cccs3)nc3ccccc23)cc1	–	–	–	–	–	–	·	·
Cc1c(C(=O)N2CCc3ccccc3C2)oc2ccc(S(=O)(=O)N3CCCCCC3)cc12	–	48	–	–	–	–	–	–
Cc1noc(C)c1COc1ccccc1C(=O)N1CCN(S(=O)(=O)c2ccccc2Br)CC1	·	71	·	·	·	·	–	–
CC1=NN(C(N)=S)C(=O)C1N=Nc1ccccc1 (stereo unspecified)	–	–	–	–	–	–	–	–
O=C(COCc1cc(-c2ccc3c(c2)OCO3)on1)N1CCN(c2ccccc2)CC1	·	–	–	–	–	·	·	·
Cc1ccc(OCCOC(=O)c2c(-c3ccccc3)noc2C)cc1	·	–	–	–	–	·	·	·
COc1cc(-c2cc(N)n(S(=O)(=O)c3ccccc3)n2)cc(OC)c1OC	–	62	–	–	–	–	–	–
O=C(O)CSc1ncnc2scc(-c3ccc(Br)cc3)c12	–	–	–	–	–	–	·	·
COc1cccc(CN(C)C(=O)c2ccc(Cl)c(S(=O)(=O)N3CCCCCC3)c2)c1OC	·	–	·	·	·	·	·	·
CN(C)CCCN(C(=O)COc1ccccc1)c1nc2cc3c(cc2s1)OCCO3	·	–	–	–	–	·	·	·
Cc1ccc(NC(=O)C2CCCC2)cc1Cl	·	–	–	–	–	·	·	·
CCS(=O)(=O)c1ccc(O)c(NC(=O)c2cc(OC)c(OC)c(OC)c2)c1	–	–	–	–	–	–	·	·
CC(C)c1ccc(C(=O)NNC(=O)C2C3CCC(C3)C2C(=O)O)cc1 (stereo unspecified)	·	·	–	–	–	·	·	·
COc1ccc(CC(=O)Nc2ccc(-c3cn4ccccc4n3)cc2)cc1	–	93	–	–	–	–	19	–
COCCNC(=O)c1c(N)n(CCCn2ccnc2)c2nc3ccccc3nc12	–	65	–	–	–	–	–	–
COc1ccc2[nH]c3c(NCCC4=CCCCC4)ncnc3c2c1	–	45	·	·	·	–	–	–
Cc1ccc(/C(=N/Nc2ncnc3ccccc23)C(=O)O)cc1	·	–	–	–	–	·	–	–
CSc1ccc(CN2CCC(Oc3ccc(C(=O)N4CCCC4)cc3)CC2)cc1	·	51	–	–	–	·	–	–
CCc1ccc(CN2CCC(Oc3ccc(C(=O)N4CCCC4)cc3)CC2)cc1	·	82	–	–	–	·	9.0	–
Cc1cc(C)c2c(N)c(C(=O)c3ccc(Cl)cc3)sc2n1	–	–	–	–	–	–	·	·
